Assay outcomes: PubChem, several laboratories
STAT1 inh = STAT1 signaling inhibitors, primary screen, cell-based, HTS, luciferase reporter; NIH 3T3 STAT1-luciferase reporter, IFN-gamma, luminescence; actives 0.35% (n = 200,000); inhibition, % at 5.5 µM;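 active = inhibition above a set limit, the mean inhibition across all tested compounds plus 3 SD, cut at about 34% in these data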;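 also: 0% = IFN-gamma with DMSO and 100% = IFN-gamma with 300 µM nifuroxazide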
NF-kB neuron act = activators of NF-kB expression in neurons, primary screen, cell-based, HTS | human neuronal cells, NF-kB reporter expression; stronger effect = higher value | actives 1.6% (n = 190,000) | fold change at 12.5 µM; in the data active = fold change above about 3.3
APP 5'UTR act = activators of APP 5'UTR luciferase reporter, primary screen, SH-SY5Y cells; SH-SY5Y APP 5'UTR luciferase reporter, luminescence; zero percent = DMSO vehicle wells; activation, % at 2 µM; actives 1% (n = 190,000);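 active = activation above a set limit, based on mean plus 3 SD of controls, cut at about 140% in these data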
STAT1 act-1 = STAT1 signaling activators, primary screen, cell-based, HTS, luciferase reporter; NIH 3T3 STAT1-luciferase reporter, IFN-gamma, luminescence; 100% = IFN-gamma alone, no compound; activation (% of control), % at 5.5 µM; actives 2.6% (n = 200,000);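 active = activation above the screen-wide mean activation plus 3 SD, cut at about 130% in these data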;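 also: raw ratio to IFN-gamma control signal so 100% means no change and 0% no light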
STAT3 act-1 = IL-6 driven STAT3 reporter potentiators, primary screen, U3A cells, luciferase, luminescence, MLSCN library; activation (% of control), % at 5.6 µM; IL-6 STAT3-luciferase reporter; 100% = signal with IL-6 EC80 alone; actives 0.91% (n = 190,000);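 active = activation above the screen-wide mean of compound activation plus 3 SD, cut at about 130% in these data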;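 also: 0% = background luminescence of wells with medium and substrate only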
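Material: human STAT1-deficient U3A cells with stable STAT3-luciferase reporter / Probe or stimulus: IL-6 stimulus at 33 ng/mL final / Schedule: 1 h compound pre-exposure, 6 h IL-6 stimulation, 37 °C / Technique: luminescence / Read-out basis: percent of IL-6-only median luminescence / Control set: IL-6-only high control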
STAT3 blocker = IL-6 driven STAT3 reporter inhibitors, primary screen, U3A cells, luciferase, luminescence, MLSCN library; IL-6 STAT3-luciferase reporter; host cell line lacks STAT1; inhibition, % at 5.5 µM; actives 0.89% (n = 190,000); AID 862, 2007;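 active = inhibition above the mean inhibition across all screened compounds plus 3 SD, cut at about 44% in these data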;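 also: 0% = DMSO only wells and 100% = 100 µM nifuroxazide control wells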
STAT3 act-2 = STAT3 reporter potentiators, retest of hits, confirmation, U3A cells, luciferase, luminescence. shares compounds with STAT3 act-1. IL-6 potentiation; U3A cells lack STAT1; 100 means same as IL-6 alone. potentiation (% of control), % at 5.7 µM. actives 64% (n = 1,200). AID 1267, 2008;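 active = percent activation of the STAT3 luciferase reporter above a set limit taken from the earlier primary screen, cut at about 130% in these data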;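 also: 0% = background signal of medium plus substrate and 100% = median of IL-6 with DMSO wells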
NFkB act STAT3ct = NF-kB reporter activators in human cells, counter-screen for STAT3 activator project | actives 11% (n = 1,200) | shares compounds with STAT3 act-1 | NF-kappaB reporter activation | activation (% of control), % at 5.7 µM; in the data active = activation above about 120%;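 also: reporter induced by TNF-alpha stimulation; 100% = median of stimulated DMSO wells and 0% = no signal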
STAT1 act-2 = STAT1 reporter activators, IFN-gamma induced, counter-screen for STAT3 activator project, cell-based, NIH 3T3, luciferase luminescence | NIH 3T3 STAT1-luciferase reporter | AID 1318, 2008 | shares compounds with STAT3 act-1 | actives 13% (n = 1,200) | activation (% of control), % at 5.7 µM;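 active = activation above the solvent-only control well mean plus 3 SD, set per screening run, cut at about 120% in these data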;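 also: 100% = IFN-gamma with DMSO median signal so 100% means no change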
* = called active by the depositor; . = no result given. An excerpt weighted towards active compounds, which were near 5.1% of everything screened.

SMILES | STAT1 inh | NF-kB neuron act | APP 5'UTR act | STAT1 act-1 | STAT3 act-1 | STAT3 blocker | STAT3 act-2 | NFkB act STAT3ct | STAT1 act-2
Cc1occc1-c1nnc(SCC(=O)c2c[nH]c3ccccc23)n1C | 9.1 | 0.97 | 1.5 | 91.7 | 144.7* | -50.7 | 122.7 | 102.5 | 92.9
COc1ccc(N=c2oc3ccc(OC)cc3cc2-c2nc3ccccc3[nH]2)cc1 | -29.5 | 2.63 | 4.5 | 127.1 | 142.7* | -46.4 | 125.2 | 116.4 | 119.4
COC(=O)Cc1ccc(NC(=S)N2CCN(c3ccc(F)cc3)CC2)cc1 | 18.1 | 1.04 | 6.2 | 83.6 | 82.7 | 24.0 | . | . | .
O=C(N/N=C/c1cn(-c2ccccc2)nc1-c1cc2ccccc2o1)c1cccnc1 | -25.8 | 1.28 | 147.8* | 123.0 | 158.6* | -65.0 | 179.0* | 138.4* | 204.2*
COc1ccc(OC)c(NC(=O)c2[nH]c(C)c(C(C)=O)c2C)c1 | -1.6 | 0.9 | -3.2 | 101.4 | 150.9* | -54.8 | 152.4* | 105.9 | 104.1
COC(=O)c1sccc1NC(=O)CSCCc1ccccn1 | -0.8 | 0.93 | 5.3 | 99.8 | 88.5 | 19.3 | . | . | .
CCc1nnc(NC(=O)c2ccc(-c3ccc(F)cc3)o2)s1 | -2.3 | 1.27 | 1.9 | 100.4 | 83.3 | 23.3 | . | . | .
S=c1[nH]nc(CSc2nc3ccccc3s2)o1 | 9.5 | 1.13 | 5.6 | 91.3 | 141.7* | -43.3 | 141.8* | 99.7 | 97.3
O=C(NC(=S)N1CCCc2ccccc21)c1ccccc1 | -2.2 | 1.72 | 27.9 | 102.0 | 166.5* | -63.8 | 148.6* | 108.5 | 110.0
COc1ccccc1C(=O)Nc1cc(Cl)ccc1O | 8.2 | 1.35 | -10.1 | 93.4 | 151.1* | -52.2 | 161.9* | 109.0 | 114.2
Oc1ccccc1/C=C/c1noc(-c2ccccc2O)n1 | -22.8 | 1.08 | 113.0 | 119.5 | 142.4* | -39.8 | 168.9* | 100.5 | 101.8
COc1ccccc1-c1nnc(SCC(=O)NC2CCCCC2)o1 | -0.4 | 0.97 | 16.6 | 100.4 | 163.0* | -70.0 | 146.4* | 97.1 | 97.2
CCOC(=O)c1cnc(SCCN2CCOCC2)nc1N | -12.2 | 1.2 | 43.6 | 109.4 | 98.3 | 4.3 | . | . | .
Cc1cccc2cc3c(NC(=O)c4ccccn4)nn(C)c3nc12 | 9.4 | 0.64 | 4.8 | 91.4 | 156.2* | -58.3 | 140.0* | 107.3 | 90.7
CC(=O)c1cc(C(=O)N2CCc3c([nH]c4ccccc34)C2CC(C)C)[nH]n1 (stereo unspecified) | 1.4 | 0.98 | 12.9 | 97.1 | 145.1* | -45.5 | 142.6* | 94.1 | 93.5
CCCCOc1ccc(C(=O)Nc2ccc(C)cc2[N+](=O)[O-])cc1 | -6.3 | 1.61 | -1.2 | 105.4 | 97.9 | 3.8 | . | . | .
O=C(/C=C/c1cccs1)Nc1cccnc1 | -30.4 | 1.89 | 62.1 | 126.7 | 105.6 | -3.8 | . | . | .
Nn1c(-c2ccccn2)nnc1-c1ccccn1 | -26.9 | 1.39 | 19.9 | 124.6 | 93.9 | 12.6 | . | . | .
COc1ccccc1N=C(C)C1=C(O)CC(c2ccccc2)CC1=O (stereo unspecified) | -1.9 | 3.49* | -91.6 | 101.9 | 147.8* | -41.1 | 108.2 | 140.5* | 104.7
CCOC(=O)c1[nH]c2ccccc2c1NC(=O)CC(C)(C)C | 28.1 | 0.95 | -4.9 | 74.5 | 164.1* | -73.4 | 158.7* | 106.0 | 89.3
Cc1c(CN2CCc3c([nH]c4ccccc34)C2CC(C)C)cnn1C (stereo unspecified) | 10.3 | 1.26 | 2.7 | 88.9 | 138.6* | -42.6 | 143.1* | 105.8 | 101.8
N#C/C(=C\Nc1ccc2cn[nH]c2c1)c1nc(-c2ccc(Cl)cc2)cs1 | 8.2 | 1.08 | 12.2 | 91.0 | 147.7* | -56.4 | 114.6 | 98.8 | 90.1
Cc1ccc2c(C)c(C(=O)NCc3ccc(S(N)(=O)=O)cc3)oc2c1 | 7.2 | 0.88 | -0.7 | 91.7 | 96.1 | 6.8 | . | . | .
COc1ccccc1N1CCN(C(=O)c2cc(-c3ccc(C)cc3)on2)CC1 | 6.0 | 1.08 | 8.0 | 94.4 | 95.3 | 8.4 | . | . | .
C/C(=N/NC(=O)CCCOc1ccc(Cl)cc1Cl)c1ccc(C)o1 | -4.8 | 1.16 | 4.2 | 104.3 | 114.4 | -20.1 | . | . | .
SMILES | STAT1 inh | NF-kB neuron act | APP 5'UTR act | STAT1 act-1 | STAT3 act-1 | STAT3 blocker | STAT3 act-2 | NFkB act STAT3ct | STAT1 act-2
N#C/C(=C/c1ccccc1[N+](=O)[O-])c1nc(C2CC2)cs1 | 2.6 | 1.12 | 11.8 | 97.7 | 147.2* | -56.6 | 158.2* | 107.5 | 119.4
O=C(CN(CC1CCCO1)C(=O)c1nsc(Cl)c1Cl)NC1CCCC1 (stereo unspecified) | -1.0 | 1.37 | -9.5 | 99.4 | 98.7 | 3.9 | . | . | .
Cc1nc2c(-c3ccc(Cl)cc3)cnn2c2c1CCC2 | -3.4 | 1.32 | 37.4 | 102.1 | 141.9* | -50.6 | 151.4* | 110.2 | 110.4
Cn1c(-c2c(N)n(CCCc3ccccc3)c3nc4ccccc4nc23)nc2ccccc21 | 6.6 | 0.88 | 9.1 | 94.0 | 151.7* | -54.4 | 136.2* | 96.6 | 96.0
Cc1noc(/C=C/N(C)C)c1S(=O)(=O)N1CCc2ccccc21 | 6.1 | 0.94 | 0.1 | 94.5 | 151.1* | -55.7 | 139.2* | 103.4 | 96.9
[O-]/C(=C(\C(=S)Nc1cccc2ccccc12)[n+]1ccccc1)c1cccs1 | -1.0 | 0.79 | 9.8 | 99.2 | 143.1* | -34.1 | 136.3* | 105.7 | 91.8
C=CCNC(=O)COC(=O)COc1ccc(Cl)cc1 | 0.5 | 1.12 | -23.3 | 98.0 | 100.4 | 1.9 | . | . | .
Cc1c(C(=O)N/N=C/c2cccs2)nc2ccccn12 | -18.7 | 1.47 | -11.3 | 117.0 | 107.8 | -3.2 | . | . | .
CCS(=O)(=O)Nc1ccc(C2=NN(S(C)(=O)=O)C(c3cccs3)C2)cc1 (stereo unspecified) | -15.0 | 1.5 | 4.3 | 112.8 | 136.7* | -44.1 | 124.8 | 101.5 | 102.1
CCc1ccc(NC(=O)c2ccc3nc(N)sc3c2)cc1 | -26.1 | 2.57 | 52.4 | 123.8 | 106.2 | -1.3 | . | . | .
CC(C)(C)c1ccccc1NC(=O)c1c(O)c2cccc3c2n(c1=O)CC3 | 3.3 | 0.87 | 17.6 | 95.1 | 149.4* | -48.4 | 144.2* | 105.4 | 98.9
